Data: ChEMBL document CHEMBL1154089, “Novel N-(3-carboxyl-9-benzyl-beta-carboline-1-yl)ethylamino acids: synthesis, anti-tumor evaluation, intercalating determination, 3D QSAR analysis and docking investigation” (Eur J Med Chem, 2009)

Tests used:
[1] = test system: CCRF S-180; experiment: Antitumor activity against mouse S180 cells xenografted in ICR mouse assessed as inhibition of tumor growth at 89 umol/kg, ip administered 24 hrs after tumor implantation once daily for 7 consecutive days measured after 24 hrs last post dose; format: functional; conditions: CCRF S-180, ip
Outline: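 S180 solid tumors in male ICR mice (10–12 weeks), 1 × 10^7 cells s.c. at the right armpit. Mice randomized at 24 h, n = 12 per group, and dosed i.p. daily in 0.2 ml 0.9% saline for 7 days. Tumors weighed 24 h after the final dose. Inhibition (%) = [(A − B)/A] × 100, where A is the mean tumor weight of saline controls and B is the mean of the treated group.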

[2] = Cytotoxicity against human H1299 cells after 48 hrs by MTT assay; format: functional, cell-based; conditions: NCI-H1299, 48 h
Outline: (§1)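 Cells grown in DMEM or RPMI-1640 with 10% FBS plus penicillin/streptomycin. Seeded at 5 × 10^4 cells/ml and given 4 h at 37 °C in 5% CO2 before the medium was replaced with compound (0.1–400 µM, DMSO vehicle; vehicle control 1% DMSO). After 48 h, MTT added (final 0.5 mg/ml) for 4 h. Formazan dissolved in DMSO and read at 570 nm. IC50 is the concentration giving 50% growth inhibition.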

[3] = test system: CCRF S-180; experiment: Antitumor activity against mouse S180 cells xenografted in ICR mouse assessed as decrease in tumor weight at 89 umol/kg, ip administered 24 hrs after tumor implantation once daily for 7 consecutive days measured after 24 hrs last post dose; format: functional
Outline: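 Male ICR mice, 10–12 weeks old. Solid tumors from 1 × 10^7 viable S180 ascites cells in 0.2 ml 0.9% saline, injected s.c. at the right armpit. Random allocation at 24 h, 12 per group. Dosed i.p. daily in 0.2 ml 0.9% saline for 7 days. Saline-only negative control; cytarabine 89 µmol/kg positive control. Tumors excised and weighed 24 h after the last dose. ANOVA used for statistics.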

[4] = test system: HeLa; experiment: Cytotoxicity against human HeLa cells after 48 hrs by MTT assay; format: functional, cell-based; outline: as §1
[5] = test system: Mus musculus; experiment: Toxicity in mouse S180 cells xenografted in ICR mouse assessed as spleen index at 89 umol/kg, ip administered 24 hrs after tumor implantation once daily for 7 consecutive days measured after 24 hrs last post dose; format: organism-based, CCRF S-180; conditions: in vivo
Outline: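 S180-bearing male ICR mice (n = 12) received 89 µmol/kg i.p. daily in 0.2 ml saline for 7 days. Killed under ether 24 h after the last dose; spleens excised and weighed. Spleen index given as mean ± SD, […] body weight.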

[6] = test system: Mus musculus; experiment: Toxicity in mouse S180 cells xenografted in ICR mouse assessed as increase in body weight at 89 umol/kg, ip administered 24 hrs after tumor implantation once daily for 7 consecutive days measured after 24 hrs last post dose; format: organism-based, CCRF S-180; conditions: in vivo
Outline: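 S180-bearing male ICR mice, n = 12 per group, given 89 µmol/kg i.p. daily in 0.2 ml 0.9% saline for 7 days, starting 24 h after s.c. implantation. Animals weighed daily. Result expressed as body-weight increase from the start of treatment, in g, mean ± SD.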

[7] = test system: HepG2; experiment: Cytotoxicity against human HepG2 cells after 48 hrs by MTT assay; format: functional, cell-based; conditions: HepG2, 48 h; outline: as §1
[8] = test system: HL-60; experiment: Cytotoxicity against human HL60 cells after 48 hrs by MTT assay; format: functional, cell-based; conditions: HL-60, 48 h; outline: as §1
[9] = Cytotoxicity against human MES-SA cells after 48 hrs by MTT assay; format: functional, cell-based; outline: as §1
[10] = test system: Mus musculus; experiment: Toxicity in ICR mouse assessed as twitch at > 500 mg/kg, ip after 7 days; format: organism-based; parameters: dose 500 mg/kg, route intraperitoneal; conditions: in vivo, 168 h
Outline: (§2)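 Mice fasted overnight with free access to water, then given a single i.p. injection of 150, 300 or 500 mg/kg in 0.2 ml of 0.9% saline. Groups of 12 (six male, six female). Animals were watched continuously for up to 7 days for abnormal behaviour (tremor, twitch, jumping, tetanus, supination) or death. They were sacrificed on day 7, and heart, liver and kidneys were checked macroscopically. LD50 was estimated graphically.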

[11] = test system: Mus musculus; experiment: Toxicity in ICR mouse assessed as supination at > 500 mg/kg, ip after 7 days; format: organism-based; parameters: dose 500 mg/kg, route intraperitoneal; conditions: in vivo, 168 h; outline: as §2
[12] = test system: Mus musculus; experiment: Toxicity in ICR mouse assessed as death at > 500 mg/kg, ip after 7 days; format: organism-based; parameters: dose 500 mg/kg, route intraperitoneal; conditions: in vivo, 168 h; outline: as §2
[13] = test system: Mus musculus; experiment: Toxicity in ICR mouse assessed as heart necropsy at > 500 mg/kg, ip after 7 days; format: organism-based; parameters: dose 500 mg/kg, route intraperitoneal; conditions: in vivo, 168 h; outline: as §2
[14] = test system: Mus musculus; experiment: Toxicity in ICR mouse assessed as kidneys necropsy at > 500 mg/kg, ip after 7 days; format: organism-based, Kidney; parameters: dose 500 mg/kg, route intraperitoneal; conditions: in vivo, 168 h; outline: as §2
[15] = test system: Mus musculus; experiment: Toxicity in ICR mouse assessed as jumping at > 500 mg/kg, ip after 7 days; format: organism-based; parameters: dose 500 mg/kg, route intraperitoneal; conditions: in vivo, 168 h; outline: as §2
[16] = test system: Mus musculus; experiment: Toxicity in ICR mouse assessed as liver necropsy at > 500 mg/kg, ip after 7 days; format: organism-based; parameters: dose 500 mg/kg, route intraperitoneal; conditions: in vivo, 168 h; outline: as §2
[17] = test system: Mus musculus; experiment: Toxicity in ICR mouse assessed as tetanus at > 500 mg/kg, ip after 7 days; format: organism-based; parameters: dose 500 mg/kg, route intraperitoneal; conditions: in vivo, 168 h; outline: as §2
[18] = test system: Mus musculus; experiment: Toxicity in ICR mouse assessed as tremor at > 500 mg/kg, ip after 7 days; format: organism-based; parameters: dose 500 mg/kg, route intraperitoneal; conditions: in vivo, 168 h; outline: as §2

O=C(O)c1cc2c3ccccc3n(Cc3ccccc3)c2c(CCN2CCC[C@H]2C(=O)O)n1
inhibition in vivo at 89 µmol/kg [1]: 7.2% | IC50 [2]: 75.5 µM | Activity [3]: 1.53 g | IC50 [4]: 161 µM | Activity [5]: 12.1 mg/g | Activity [6]: 12.07 g | IC50 [7]: 107 µM | IC50 [8]: 28.4 µM | IC50 [9]: 55.2 µM

O=C(O)c1cc2c3ccccc3n(Cc3ccccc3)c2c(CCN[C@@H](Cc2ccccc2)C(=O)O)n1
Activity [10]: Non-toxic | Activity [11]: Non-toxic | inhibition in vivo at 89 µmol/kg [1]: 5.2% | Activity [12]: Non-toxic | IC50 [2]: 59.3 µM | Activity [13]: Non-toxic | Activity [3]: 1.56 g | IC50 [4]: 51.7 µM | Activity [14]: Non-toxic | Activity [5]: 14.4 mg/g | Activity [15]: Non-toxic | Activity [6]: 9.74 g | Activity [16]: Non-toxic | IC50 [7]: 114 µM | IC50 [8]: 31.8 µM | Activity [17]: Non-toxic | IC50 [9]: 11 µM | Activity [18]: Non-toxic

O=C(O)c1cc2c3ccccc3n(Cc3ccccc3)c2c(CCN[C@@H](Cc2ccc(O)cc2)C(=O)O)n1
Activity [10]: Non-toxic | Activity [11]: Non-toxic | inhibition in vivo at 89 µmol/kg [1]: 48.6% | Activity [12]: Non-toxic | IC50 [2]: 72.5 µM | Activity [13]: Non-toxic | Activity [3]: 0.85 g | IC50 [4]: 209 µM | Activity [14]: Non-toxic | Activity [5]: 13.6 mg/g | Activity [15]: Non-toxic | Activity [6]: 13.62 g | Activity [16]: Non-toxic | IC50 [7]: 127 µM | IC50 [8]: 24 µM | Activity [17]: Non-toxic | IC50 [9]: 59.3 µM | Activity [18]: Non-toxic

O=C(O)CNCCc1nc(C(=O)O)cc2c3ccccc3n(Cc3ccccc3)c12
Activity [10]: Non-toxic | Activity [11]: Non-toxic | inhibition in vivo at 89 µmol/kg [1]: 11% | Activity [12]: Non-toxic | IC50 [2]: 75.6 µM | Activity [13]: Non-toxic | Activity [3]: 1.47 g | IC50 [4]: > 400 µM | Activity [14]: Non-toxic | Activity [5]: 13.1 mg/g | Activity [15]: Non-toxic | Activity [6]: 11.34 g | Activity [16]: Non-toxic | IC50 [7]: > 400 µM | IC50 [8]: > 400 µM | Activity [17]: Non-toxic | IC50 [9]: 178 µM | Activity [18]: Non-toxic

CSCC[C@H](NCCc1nc(C(=O)O)cc2c3ccccc3n(Cc3ccccc3)c12)C(=O)O
inhibition in vivo at 89 µmol/kg [1]: 1.5% | IC50 [2]: 100 µM | Activity [3]: 1.63 g | IC50 [4]: 26.5 µM | Activity [5]: 11.8 mg/g | Activity [6]: 9.12 g | IC50 [7]: 108 µM | IC50 [8]: 182 µM | IC50 [9]: 86.4 µM

O=C(O)c1cc2c3ccccc3n(Cc3ccccc3)c2c(CCN2C(=O)CCC2C(=O)O)n1 (stereo not drawn)
inhibition in vivo at 89 µmol/kg [1]: 43% | IC50 [2]: 97.6 µM | Activity [3]: 0.94 g | IC50 [4]: > 400 µM | Activity [5]: 12.2 mg/g | Activity [6]: 12.24 g | IC50 [7]: > 400 µM | IC50 [8]: 112 µM | IC50 [9]: 45.9 µM

CC(C)C[C@H](NCCc1nc(C(=O)O)cc2c3ccccc3n(Cc3ccccc3)c12)C(=O)O
inhibition in vivo at 89 µmol/kg [1]: 8.7% | IC50 [2]: 69.9 µM | Activity [3]: 1.51 g | IC50 [4]: 189 µM | Activity [5]: 10.9 mg/g | Activity [6]: 9.04 g | IC50 [7]: 176 µM | IC50 [8]: 45.2 µM | IC50 [9]: 71.2 µM

O=C(O)C[C@H](NCCc1nc(C(=O)O)cc2c3ccccc3n(Cc3ccccc3)c12)C(=O)O
Activity [10]: Non-toxic | Activity [11]: Non-toxic | inhibition in vivo at 89 µmol/kg [1]: 34.7% | Activity [12]: Non-toxic | IC50 [2]: 69 µM | Activity [13]: Non-toxic | Activity [3]: 1.08 g | IC50 [4]: 99.3 µM | Activity [14]: Non-toxic | Activity [5]: 13 mg/g | Activity [15]: Non-toxic | Activity [6]: 10.11 g | Activity [16]: Non-toxic | IC50 [7]: 114 µM | IC50 [8]: 43.2 µM | Activity [17]: Non-toxic | IC50 [9]: 13 µM | Activity [18]: Non-toxic
